Results: ChEMBL document CHEMBL1938303, “Novel biologically active nitro and amino substituted benzimidazo[1,2-a]quinolines” (Bioorg Med Chem, 2011)
Calls of active or inactive are those of the source. No cut-off for these calls is given here.

Key:
[1] = Aqueous solubility of the compound; type: physicochemical; conditions: buffer
MOLT-4 = assay: Antitumor activity against human MOLT4 cells assessed as growth inhibition after 72 hrs by MTT assay; type: functional, cell-based
How it was run: (§1)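 MCF-7, SW 620, HCT 116 and H 460 were grown as monolayers in DMEM, and MOLT-4 in suspension in RPMI, all with 10% FBS, 2 mM L-glutamine and penicillin/streptomycin at 37 °C in 5% CO2. Cells were seeded at 1×10^4 to 3×10^4 cells/mL on day 0. Compounds were added in ten-fold dilutions (10^-8 to 10^-4 M) for 72 h, then read by MTT at 570 nm. IC50 came from linear regression of percentage growth. Quadruplicate, at least two experiments.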

HCT-116 [2] = assay: Antitumor activity against human HCT116 cells assessed as growth inhibition after 72 hrs by MTT assay; type: functional, cell-based; how it was run: as §1
SW-620 = assay: Antitumor activity against human SW620 cells assessed as growth inhibition after 72 hrs by MTT assay; type: functional, cell-based; how it was run: as §1
NCI-H460 [3] = assay: Antitumor activity against human H460 cells assessed as growth inhibition after 72 hrs by MTT assay; type: functional, cell-based; how it was run: as §1
HCT-116 [4] = assay: Cell cycle arrest in human HCT116 cells assessed as accumulation at Sub G0/G1 phase at 5 uM after 24 hrs by flow cytometric analysis (reference value: 3 %); type: functional
HCT-116 [5] = assay: Cell cycle arrest in human HCT116 cells assessed as accumulation at G0/G1 phase at 5 uM after 24 hrs by flow cytometric analysis (reference value: 40 %); type: functional
HCT-116 [6] = assay: Cell cycle arrest in human HCT116 cells assessed as accumulation at S phase at 5 uM after 24 hrs by flow cytometric analysis (reference value: 39 %); type: functional
HCT-116 [7] = assay: Cell cycle arrest in human HCT116 cells assessed as accumulation at G2/M phase at 5 uM after 24 hrs by flow cytometric analysis (reference value: 21 %); type: functional
HCT-116 [8] = assay: Cell cycle arrest in human HCT116 cells assessed as accumulation at Sub G0/G1 phase at 5 uM after 48 hrs by flow cytometric analysis (reference value: 1 %); type: functional
HCT-116 [9] = assay: Cell cycle arrest in human HCT116 cells assessed as accumulation at G0/G1 phase at 5 uM after 48 hrs by flow cytometric analysis (reference value: 40 %); type: functional
HCT-116 [10] = assay: Cell cycle arrest in human HCT116 cells assessed as accumulation at S phase at 5 uM after 48 hrs by flow cytometric analysis (reference value: 35 %); type: functional
HCT-116 [11] = assay: Cell cycle arrest in human HCT116 cells assessed as accumulation at G2/M phase at 5 uM after 48 hrs by flow cytometric analysis (reference value: 25 %); type: functional
Nucleic Acid [12] = assay: Binding affinity to calf thymus DNA assessed as binding constant at pH 7 by fluorescence quenching assay; type: nucleic-acid assay; conditions: Bos taurus
How it was run: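 Calf thymus DNA in sodium cacodylate buffer (I = 0.05 mol dm⁻³, pH 7.0) was sonicated and filtered, with concentration taken as phosphate. Portions of DNA were added to the buffered compound, keeping absorbance below 0.05 at the excitation wavelength and DMSO below 1%. Emission was recorded from 350 to 600 nm. Ks came from non-linear Scatchard fitting, recalculated at fixed n = 0.2.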

Nucleic Acid [13] = assay: Binding affinity to calf thymus DNA assessed as binding constant at pH 7 by UV-visible spectrophotometry; type: nucleic-acid assay; conditions: Bos taurus
How it was run: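 Sonicated, filtered ct-DNA was quantified as phosphate. It was added in portions to the compound solution in sodium cacodylate buffer (I = 0.05 mol dm⁻³, pH 7.0), and absorbance changes were followed. Ks came from non-linear least-squares fitting to the Scatchard equation, with Ks recalculated for a fixed n of 0.2.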

Nucleic Acid [14] = assay: Binding affinity to calf thymus DNA by CD-Spectroscopy; type: nucleic-acid assay; conditions: Bos taurus
Nucleic Acid [15] = assay: Binding affinity to calf thymus DNA assessed as change in melting temperature at compound to DNA molar ratio of 0.1 at pH 7 by thermal denaturation assay; type: nucleic-acid assay; conditions: Bos taurus
How it was run: (§2)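 Absorbance of ct-DNA alone or with compound at 260 nm was recorded against temperature in sodium cacodylate buffer (I = 0.05 mol dm⁻³, pH 7.0). r = [compound]/[polynucleotide]. Ligand absorbance was subtracted and curves were normalised. Tm was the transition midpoint, taken from the first-derivative maximum or by tangent method. ΔTm = Tm(complex) − Tm(free DNA), averaged over at least two runs, ±0.5 °C.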

Nucleic Acid [16] = assay: Binding affinity to calf thymus DNA assessed as change in melting temperature at compound to DNA molar ratio of 0.2 at pH 7 by thermal denaturation assay; type: nucleic-acid assay; conditions: Bos taurus; how it was run: as §2
Nucleic Acid [17] = assay: Binding affinity to calf thymus DNA assessed as change in melting temperature at compound to DNA molar ratio of 0.3 at pH 7 by thermal denaturation assay; type: nucleic-acid assay; conditions: Bos taurus; how it was run: as §2
MCF7 = assay: Antitumor activity against human MCF7 cells assessed as growth inhibition after 72 hrs by MTT assay; type: functional, cell-based; conditions: MCF7, 72 h; how it was run: as §1
Nucleic Acid [18] = assay: Binding affinity to calf thymus DNA assessed as intercalation measuring viscosity index at compound to DNA molar ratio of 0.2 at pH 7 by viscometry method; type: nucleic-acid assay; conditions: Bos taurus
[19] = Drug uptake in human H460 cell nucleus at 100 uM after 2 hrs by fluorescence microscopy; type: ADME, cell-based; conditions: h460, 2 h
How it was run: (§3)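 H 460 cells were grown on cover slips (100,000 cells/well) in DMEM at 37 °C for 24 h. They were then exposed to 100 µM compound for 120 min, rinsed twice with PBS, and examined immediately for intrinsic compound fluorescence under a fluorescence microscope.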

[20] = Drug uptake in human H460 cell cytoplasm at 100 uM after 2 hrs by fluorescence microscopy; type: ADME, cell-based; conditions: h460, 2 h; how it was run: as §3
[21] = Drug uptake in human H460 cell cytoplasm at 100 uM after 24 hrs by fluorescence microscopy; type: ADME, cell-based; conditions: h460, 24 h
NCI-H460 [22] = assay: Drug uptake in human H460 cells assessed as colocalization with endoplasmic reticulum at 100 uM after 2 hrs by fluorescence microscopy; type: ADME, cell-based; conditions: nci-h460, 2 h

Compound	IC50 (MOLT-4; molt-4) [µM]	Activity (HCT-116 [4]) [%]	Activity (HCT-116 [5]) [%]	Activity (HCT-116 [6]) [%]	Activity (HCT-116 [7]) [%]	Activity (HCT-116 [8]) [%]	Activity (HCT-116 [9]) [%]	Activity (HCT-116 [10]) [%]	Activity (HCT-116 [11]) [%]	log Ks (Nucleic Acid [12])	IC50 (MOLT-4; Homo sapiens, MOLT-4, 72 h) [µM]	IC50 (HCT-116 [2]; Homo sapiens, HCT-116, 72 h) [µM]	IC50 (SW-620; Homo sapiens, SW-620, 72 h) [µM]	IC50 (MCF7) [µM]	IC50 (NCI-H460 [3]; Homo sapiens, NCI-H460, 72 h) [µM]	also measured
N#Cc1cc2cc(N)ccc2n2c1nc1ccccc12 [listing 1 of 2 here]	6	6	62	20	18	3	47	25	28	–	–	–	–	–	–	solubility [1]: Insoluble; IC50 (HCT-116 [2]; hct-116): 4 µM; IC50 (SW-620; sw-620): 4 µM; IC50 (NCI-H460 [3]; nci-h460): 3 µM
N#Cc1cc2cc(N)ccc2n2c1nc1ccccc12 [listing 2 of 2 here]	–	–	–	–	–	–	–	–	–	5.5	–	–	–	–	–	log Ks (Nucleic Acid [13]): 5.1; Activity (Nucleic Acid [14]): Active; ΔTm (Nucleic Acid [15]): 0.9 °C; ΔTm (Nucleic Acid [16]): 1.9 °C; ΔTm (Nucleic Acid [17]): 0.2 °C
O=[N+]([O-])c1ccc2c(ccc3nc4ccccc4n32)c1	–	–	–	–	–	–	–	–	–	–	3	6	6	4	8	–
CC[n+]1c(-c2ccccc2)c2cc(N)ccc2c2ccc(N)cc21	–	–	–	–	–	–	–	–	–	6	–	–	–	–	–	Activity (Nucleic Acid [18]): Active
Cl.N#Cc1cc2cc(N)ccc2n2c1nc1ccccc12	2	4	55	20	25	4	45	31	24	–	–	3	6	4	2	Drug uptake [19]: Not Active; Drug uptake [20]: Active; Drug uptake [21]: Active; Drug uptake (NCI-H460 [22]): Active
O=[N+]([O-])c1ccc(Cl)c(/C=C/c2nc3ccccc3[nH]2)c1	–	–	–	–	–	–	–	–	–	–	> 100	4	28	32	> 100	–
